From ChEMBL document CHEMBL1123619, “Isothiourea derivatives of 6-phenyl-2,3,5,6-tetrahydroimidazo[2,1-b]thiazole with broad-spectrum anthelmintic activity” (J Med Chem, 1987)

How the values were obtained:
Ovis aries [1] = experiment: Antihelmethic activity expressed as the percentage of worms eliminated in the feces in sheep large bowel at peroral dose of 30 mg/kg against Lungworm Dictyocaulus filaria.; assay type: functional; conditions: route oral
How it was run: (§1)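 Sheep given a single dose, oral or subcutaneous. Total daily feces collected for 4 days after treatment and examined for expelled worms. Necropsy at day 7 after dosing; lungs, liver and gastrointestinal tract removed and remaining worms identified. Activity calculated by comparing worms passed in feces with those remaining at autopsy. Single animals per test unless otherwise indicated.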

Mus musculus [2] = experiment: Nematocidal activity against Nematospiroides dubius induced necropsy in mouse, after oral administration of 100 mg/kg; assay type: functional
How it was run: (§2)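 Seven-week-old female LACA mice infected orally with 100 N. dubius L3 larvae; single gavage dose given at day 10 of infection, groups of four mice; necropsy 4 days later; percent activity from worm burdens of treated versus untreated groups.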

Ovis aries [3] = experiment: Antihelmethic activity expressed as the percentage of worms eliminated in the feces in sheep abomasum at peroral dose of 15 mg/kg against Trichostrongylus axei; assay type: functional; conditions: route oral; how it was run: as §1
Ovis aries [4] = experiment: Antihelmethic activity expressed as the percentage of worms eliminated in the feces in sheep abomasum at peroral dose of 30 mg/kg against Haemonchus contortus; assay type: functional; conditions: route oral; how it was run: as §1
Mus musculus [5] = experiment: Nematocidal activity against Nematospiroides dubius induced necropsy in mouse, after oral administration of 12.5 mg/kg of the compound; assay type: functional
How it was run: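 Female LACA mice (7 weeks) infected orally with 100 N. dubius L3 larvae; single oral dose as solution in PEG 400 on infection day 10, four mice per group; necropsied 4 days later; percent activity by comparing treated and untreated worm burdens.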

Ovis aries [6] = experiment: Antihelmethic activity expressed as the percentage of worms eliminated in the feces in sheep large bowel at peroral dose of 15 mg/kg against Oesophagostomum columbianum.; assay type: functional; conditions: route oral; how it was run: as §1
Ovis aries [7] = experiment: Antihelmethic activity expressed as the percentage of worms eliminated in the feces in sheep large bowel at peroral dose of 15 mg/kg against Lungworm Dictyocaulus filaria.; assay type: functional; conditions: route oral; how it was run: as §1
Ovis aries [8] = experiment: Antihelmethic activity expressed as the percentage of worms eliminated in the feces in sheep large bowel at peroral dose of 30 mg/kg against Oesophagostomum columbianum.; assay type: functional; conditions: route oral; how it was run: as §1
Felis catus = experiment: Antihelmethic activity expressed as the percentage of worms eliminated in the feces in cat tapeworm at peroral dose of 30 mg/kg; worms expelled and no futher segments appeared in the feces for the duration of the test; assay type: functional, organism-based; set-up: dose 30 mg/kg
Mus musculus [9] = experiment: Nematocidal activity against Nematospiroides dubius induced necropsy in mouse, after oral administration of 100 mg/kg of the compound; assay type: functional; how it was run: as §2
Ovis aries [10] = experiment: Antihelmethic activity expressed as the percentage of worms eliminated in the feces in sheep abomasum at subcuteneous dose of 30 mg/kg against Trichostrongylus axei; assay type: functional; how it was run: as §1
Ovis aries [11] = experiment: Antihelmethic activity expressed as the percentage of worms eliminated in the feces in sheep […] at subcuteneous dose of 30 mg/kg against Liver fluke Fasciola hepatica.; assay type: functional
Mus musculus [12] = experiment: Nematocidal against Nematospiroides dubius in mouse was determined at 25 mg/kg peroral dose of compound; assay type: functional; conditions: route oral; how it was run: as §2
Ovis aries [13] = experiment: Toxic activity expressed as the percentage against liver fluke in the sheep at 30 mg/kg peroral administration of dose; assay type: ADME, organism-based; set-up: dose 30 mg/kg, route oral; conditions: in vivo, po
How it was run: (§3)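 Fasciola hepatica in sheep, controlled test; animals necropsied only when fecal egg count fell; postmortem fluke burdens compared with untreated control sheep (10 controls).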

Ovis aries [14] = species on record: Ovis aries; experiment: (§4) Antihelmethic activity expressed as the percentage of worms eliminated in the feces in sheep species.; assay type: functional
How it was run: (§5)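 Sheep; total daily faeces collected for 4 days after treatment and searched for expelled worms; necropsy 7 days post-dose with lungs, liver and GI tract examined and worms identified; activity from worms passed in faeces versus worms remaining in host at autopsy.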

Ovis aries [15] = experiment: Antihelmethic activity expressed as the percentage of worms eliminated in the feces in sheep large bowel at peroral dose of 30 mg/kg against chabertia ovina.; assay type: functional; conditions: route oral; how it was run: as §1
Ovis aries [16] = experiment: Antihelmethic activity expressed as the percentage of worms eliminated in the feces in sheep small intestine at peroral dose of 15 mg/kg against Bunostomum trigonocephalum.; assay type: functional; conditions: route oral; how it was run: as §1
Ovis aries [17] = experiment: Antihelmethic activity expressed as the percentage of worms eliminated in the feces in sheep large bowel at subcuteneous dose of 30 mg/kg against chabertia ovina.; assay type: functional; how it was run: as §1
Canis familiaris = experiment: Antihelmethic activity expressed as the percentage of worms eliminated in the feces in dog toxascaris at peroral dose of 30 mg/kg; worms voided and toxascaris egg count reduced to zero for the duration of the test; assay type: functional, organism-based; set-up: dose 30 mg/kg; conditions: Canis lupus familiaris
Mus musculus [18] = experiment: Nematocidal against Nematospiroides dubius in mouse was determined at 100 mg/kg peroral dose of compound; assay type: functional; conditions: route oral; how it was run: as §2
Ovis aries [19] = experiment: Antihelmethic activity expressed as the percentage of worms eliminated in the feces in sheep small intestine at peroral dose of 15 mg/kg against Trichostrongylus axei; assay type: functional; conditions: route oral; how it was run: as §1
Mus musculus [20] = experiment: Nematocidal against Nematospiroides dubius in mouse was determined at 50 mg/kg peroral dose of compound; assay type: functional; conditions: route oral; how it was run: as §2
Ovis aries [21] = experiment: Antihelmethic activity expressed as the percentage of worms eliminated in the feces in sheep large bowel at subcuteneous dose of 30 mg/kg against Trichuris ovis.; assay type: functional; how it was run: as §1
Ovis aries [22] = experiment: Antihelmethic activity expressed as the percentage of worms eliminated in the feces in sheep abomasum at peroral dose of 30 mg/kg against Trichostrongylus axei; assay type: functional; conditions: route oral; how it was run: as §1
Ovis aries [23] = experiment: Antihelmethic activity expressed as the percentage of worms eliminated in the feces in sheep small intestine at peroral dose of 30 mg/kg against Bunostomum trigonocephalum.; assay type: functional; conditions: route oral; how it was run: as §1
Ovis aries [24] = experiment: Antihelmethic activity expressed as the percentage of worms eliminated in the feces in sheep […] at peroral dose of 15 mg/kg against Liver fluke Fasciola hepatica.; assay type: functional; conditions: route oral
[25] = system: Heligmosomoides polygyrus; experiment: Nematocidal activity against Nematospiroides dubius induced necropsy in mouse, oral administration 200 mg/kg; assay type: functional; how it was run: as §2
Ovis aries [26] = experiment: Toxic activity expressed as the percentage against liver fluke in the sheep at 15 mg/kg peroral administration of dose; assay type: ADME, organism-based; set-up: dose 15 mg/kg, route oral; conditions: in vivo, po; how it was run: as §3
Ovis aries [27] = experiment: Antihelmethic activity expressed as the percentage of worms eliminated in the feces in sheep large bowel at peroral dose of 15 mg/kg against Trichuris ovis.; assay type: functional; conditions: route oral; how it was run: as §1
Mus musculus [28] = experiment: Nematocidal activity against Nematospiroides dubius induced necropsy in mouse, after oral administration of 50 mg/kg of the compound; assay type: functional; how it was run: as §2
Ovis aries [29] = experiment: Antihelmethic activity expressed as the percentage of worms eliminated in the feces in sheep small intestine at peroral dose of 15 mg/kg against Cooperia curticei; assay type: functional; conditions: route oral; how it was run: as §1
Ovis aries [30] = experiment: Antihelmethic activity expressed as the percentage of worms eliminated in the feces in sheep small intestine at peroral dose of 15 mg/kg against Capillaria species.; assay type: functional; conditions: route oral; how it was run: as §1
Ovis aries [31] = experiment: Anthelmintic activity against adult liver fluke (Fasciola hepatica) in sheep, after peroral administration of 15 mg/kg was determined; assay type: functional; conditions: route oral
How it was run: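 Sheep dosed with a single oral dose. Fecal fluke egg output monitored after treatment. Animals necropsied only if the fecal egg count fell. Postmortem Fasciola hepatica burdens compared with untreated control sheep (mean of 10 controls). Single animals per test unless otherwise indicated, with group size given in parentheses. I denotes no effect on fecal fluke egg output.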

Ovis aries [32] = experiment: Antihelmethic activity expressed as the percentage of worms eliminated in the feces in sheep small intestine at peroral dose of 15 mg/kg against Strongyloides papillosus; assay type: functional; conditions: route oral; how it was run: as §1
Ovis aries [33] = species on record: Ovis aries; experiment: as §4; assay type: functional; how it was run: as §5; remark: listed apart in the source
Ovis aries [34] = experiment: Antihelmethic activity expressed as the percentage of worms eliminated in the feces in sheep small intestine at subcuteneous dose of 30 mg/kg against Cooperia curticei; assay type: functional; how it was run: as §1
Ovis aries [35] = experiment: Antihelmethic activity expressed as the percentage of worms eliminated in the feces in sheep […] at subcuteneous dose of 30 mg/kg against Lungworm Dictyocaulus filaria.; assay type: functional; how it was run: as §1

## CS/C(=N\c1cccc(C2CN3CCSC3=N2)c1)Nc1ccc(C#N)cc1 (stereo not drawn)
Ovis aries [1]
  Activity: 100%
Mus musculus [2]
  Reduction: 99%
Ovis aries [3]
  Activity: 92%
Ovis aries [4]
  Activity: 100%
Mus musculus [5]
  Activity: 28%
Ovis aries [6]
  Activity: 100%
Ovis aries [7]
  Activity: 100%
Ovis aries [8]
  Activity: 93%
Felis catus
  Activity: no toxic symptoms
Mus musculus [9]
  Activity: 100%
Ovis aries [10]
  Activity: 100%
Ovis aries [11]
  Activity: 100%
Mus musculus [12]
  Activity: 68
Ovis aries [13]
  Activity: 97%
Ovis aries [14]
  Activity: 95%
Ovis aries [15]
  Activity: 100%
Ovis aries [16]
  Activity: 100%
Ovis aries [17]
  Activity: 96%
Canis familiaris
  Activity: no toxic symptoms
Mus musculus [18]
  Activity: 100
Ovis aries [19]
  Activity: 100%
Mus musculus [20]
  Activity: 99
Ovis aries [21]
  Activity: 100%
Ovis aries [22]
  Activity: 100%
Ovis aries [23]
  Activity: 100%
Ovis aries [24]
  Activity: 100%
[25]
  Reduction: 100%
Ovis aries [26]
  Activity: 83%
Ovis aries [27]
  Activity: 100%
Mus musculus [28]
  Activity: 99%
  Reduction: 74%
Ovis aries [29]
  Activity: 99%
Ovis aries [30]
  Activity: 0%
Ovis aries [31]
  Activity: 83%
Ovis aries [32]
  Activity: 100%
Ovis aries [33]
  Activity: 100%
Ovis aries [34]
  Activity: 91%
Ovis aries [35]
  Activity: 100%
